Source: paper PMC12667952 (bioRxiv, 2025)
Changes are numbered by the printed parent chain. Like-named read-outs stand apart in the source and are kept apart here.

Assays:
[1] = target: T1, hGlyT2^D633E (Homo sapiens, UniProt Q9Y345, D633E); type: cell-based
T1 sequence (Q9Y345 1-797 D633E): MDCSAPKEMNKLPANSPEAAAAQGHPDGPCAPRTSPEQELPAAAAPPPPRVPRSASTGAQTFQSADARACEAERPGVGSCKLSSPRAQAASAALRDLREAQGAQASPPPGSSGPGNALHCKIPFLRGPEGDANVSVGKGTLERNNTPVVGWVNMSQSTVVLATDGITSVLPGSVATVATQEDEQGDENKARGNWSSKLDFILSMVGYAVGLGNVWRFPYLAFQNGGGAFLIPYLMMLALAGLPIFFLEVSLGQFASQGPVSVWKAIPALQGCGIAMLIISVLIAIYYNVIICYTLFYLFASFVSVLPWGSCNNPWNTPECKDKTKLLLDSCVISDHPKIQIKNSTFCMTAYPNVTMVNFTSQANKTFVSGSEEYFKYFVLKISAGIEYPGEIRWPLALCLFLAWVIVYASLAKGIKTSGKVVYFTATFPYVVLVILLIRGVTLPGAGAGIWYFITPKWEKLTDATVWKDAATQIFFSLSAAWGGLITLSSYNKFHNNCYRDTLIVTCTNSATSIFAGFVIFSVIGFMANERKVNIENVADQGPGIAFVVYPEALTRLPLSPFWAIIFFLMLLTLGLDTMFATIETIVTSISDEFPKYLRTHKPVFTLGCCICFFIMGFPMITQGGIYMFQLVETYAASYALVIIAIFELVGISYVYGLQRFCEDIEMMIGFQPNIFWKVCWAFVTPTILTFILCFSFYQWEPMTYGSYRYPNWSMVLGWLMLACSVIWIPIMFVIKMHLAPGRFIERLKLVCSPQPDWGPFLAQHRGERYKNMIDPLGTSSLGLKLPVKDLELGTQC

[2] = target: T2, hGlyT2^W215F (Homo sapiens, UniProt Q9Y345, W215F); type: cell-based
T2 sequence (Q9Y345 1-797 W215F): T1 sequence (Q9Y345 1-797 D633E) with W215F, E633D

[3] = target: T3, hGlyT2^WT (Homo sapiens, UniProt Q9Y345); test: Reversibility; type: cell-based
T3 sequence (Q9Y345 1-797): T1 sequence (Q9Y345 1-797 D633E) with E633D
Summary of the method: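 Xenopus oocytes injected with 20 ng hGlyT2 WT cRNA and held 3–6 days at 18 °C. Glycine currents recorded by two-electrode voltage clamp at −60 mV. Test compound applied at a single concentration (10 μM maximum), then washed out. Recovery of 30 µM glycine-evoked currents followed to 30 min, normalised to pre-inhibitor current. n ≥ 5 from at least two frogs.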

[4] = target: T3, hGlyT2^WT; test: Sodium dependence of inhibition of glycine transport currents; type: cell-based; conditions: IC50 at 100 mM Na+, 100 mM Na+, 300 μM glycine
[5] = tested on: mice; conditions: 50 mg/kg; cited from earlier work
[6] = target: T1, hGlyT2^D633E; test: Reversibility; type: cell-based
[7] = target: T3, hGlyT2^WT; type: cell-based
[8] = cited from earlier work
[9] = tested on: mice; conditions: 50 mg/kg; cited from earlier work; remark: listed apart in the source
[10] = target: T2, hGlyT2^W215F; test: Reversibility; type: cell-based
[11] = tested on: CCI mice; test: Cold allodynia; type: in vivo, mouse; conditions: control compound gabapentin 100 mg/kg, by 2-hour time point
Summary of the method: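 CCI mice tested 14 days after surgery. […] Acetone-evoked cold allodynia scored before surgery, at t = 0 before dosing, and at 0.5, 1, 1.5, 2, 4 and 6 h. Expressed as % of maximal possible responses. Two-way ANOVA with Dunnett's test versus vehicle.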

[12] = tested on: GlyT2; conditions: read-out: IC50 for GlyT2; cited from earlier work
[13] = tested on: C57BL/6J mice; test: Conditioned place preference; type: in vivo, mouse; conditions: 10 mg/kg, i.p., positive control

COc1cc(C(=O)NCC2(N(C)C)CCCC2)cc(OC)c1OCc1ccccc1 [ORG25543, 4-(benzyloxy)-N-{[1-(dimethylamino)cyclopentyl]methyl}-3,5-dimethoxybenzamide, reference compound]
Reduction in potency of inhibition, D633E versus WT [1]: ~ 14 fold | Decrease in potency of inhibition, W215F versus WT [2]: ~three-fold | Glycine currents restored, of pre-inhibitor levels ([3]; after 30 minutes washout): 12.5% | Reversibility of inhibition (recovery of glycine-induced currents) ([3]; washout, hGlyT2^WT): minimal restoration of glycine-induced currents 30-minutes post-ORG25543 | IC50 [4]: 17.6 nM | Side effects coinciding with analgesic dose [5]: near-complete loss of rotarod performance, seizures and in one case, lethality | Washout of inhibitor from hGlyT2^D633E [6]: recovery from ORG25543 within five minutes | IC50 [7]: 11.4 nM | Effects on inflammatory and acute nociceptive pain thresholds [8]: no effects | Mechanical allodynia [9]: reversed mechanical allodynia | Washout of inhibitor from hGlyT2^W215F [10]: significantly increased the rate of ORG25543 washout

NCC1(CC(=O)O)CCCCC1 [Gabapentin, reference compound]
Peak reduction of response rate to acetone stimulus [11]: 75%

CCCCCCCC/C=C\CCCCCCCC(=O)N[C@H](CCCCN)C(=O)O [oleoyl-D-lysine]
Effects on inflammatory and acute nociceptive pain thresholds [8]: no effects

CCCCOc1c(OC)cc(C(=O)NCC2(N(C)C)CCOCC2)cc1OC [opiranserin]
IC50 [12]: 860 nM

CN1CC[C@]23c4c5ccc(O)c4O[C@H]2[C@@H](O)C=C[C@H]3[C@H]1C5 [morphine, reference compound]
Preference for the paired chamber [13]: significant increase in preference for the paired chamber
